The text below walks through data of publication PMC6097486 (International Journal of Biological Sciences, 2018).

Usually Kd stands for the constant that tells how readily two partners part at equilibrium. Read a high Kd as a looser complex.

Data set [1] relates to NSCLC. The following applies: ref [7]-[9]; cited from earlier work.
The conditions of data set [2]: ref [10]; cited from earlier work.
The subject of data set [3] is CAM. The experiment in a line: Chick chorioallantoic membrane. In kind it is in vivo. To be noted: FGF2 10 ng/ml alone, 24 h. In short, it runs like this:
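Test peptide applied with FGF2 (10 ng/ml) onto the CAM surface on day 8 of egg incubation. Incubation continued for 24 h, then the CAM surface was photographed to assess angiogenesis.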

For data set [4], the system named is A549 cells. The experiment in a line: Tube formation assay on matrigel, A549 cells. The format is cell-based, human. To be noted: FGF2 10 ng/ml alone, 6 h, versus control (###P < 0.001).
Data set [5] relates to FGFR1-ERK1/2 MAPK signaling pathway. The experiment in a line: FGFR1-ERK1/2 MAPK signaling activation by FGF2. In kind it is cell-based, human. The following applies: stimulation with FGF2; A549 and NCI-H460 cells. The procedure, abridged:
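A549 and NCI-H460 cells (FGFR1-high human NSCLC) grown in DMEM/high glucose with 10% FBS at 37°C, 5% CO₂. Treatment 2 h; FGFR1 inhibitor PD173074 (100 nM) as positive control. Lysate protein (30 µg) run on 10% SDS-PAGE, transferred to PVDF, blocked in 8% nonfat milk/TBST. Probed for pFGFR1 and pERK1/2 (1:1000), normalised to β-actin.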

Data set [6] relates to FGFR1. The experiment in a line: Competitive elution of phage clones by FGF2. The format is binding. To be noted: 2 µg/ml FGF2, RT 1 h, 450 nm. The procedure, abridged:
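Phage clones (2 × 10^11 pfu/well) and control vcsM13 phage incubated on FGFR1 at RT for 1 h. Competitive elution with FGF2 (2 µg/ml) at RT for 1 h. Detection with anti-M13 mAb (37°C, 1 h), then goat anti-mouse IgG-HRP (37°C, 30 min) and TMB substrate. Absorbance read at 450 nm.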

Data set [7] is described as follows: Gross toxicity and body weight in A549 xenograft nude mice. The format is in vivo, BALB/cA nude mice. To be noted: 5 mg/kg/day i.p., 28 days. In short, it runs like this:
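Female athymic nu/nu BALB/cA mice, 7 weeks old, SPF housing, received subcutaneous A549 cells (2 × 10^6 cells in 200 μL saline, mixed 1:1 with matrigel) into upper and lower back. Two days later, test compound in saline was given i.p. for 28 days; controls got the same volume of saline. Body weight was recorded weekly.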

For data set [8], the target named is T1, human FGFR1 protein (human, UniProt P11362 22-376).
T1 sequence (looked up): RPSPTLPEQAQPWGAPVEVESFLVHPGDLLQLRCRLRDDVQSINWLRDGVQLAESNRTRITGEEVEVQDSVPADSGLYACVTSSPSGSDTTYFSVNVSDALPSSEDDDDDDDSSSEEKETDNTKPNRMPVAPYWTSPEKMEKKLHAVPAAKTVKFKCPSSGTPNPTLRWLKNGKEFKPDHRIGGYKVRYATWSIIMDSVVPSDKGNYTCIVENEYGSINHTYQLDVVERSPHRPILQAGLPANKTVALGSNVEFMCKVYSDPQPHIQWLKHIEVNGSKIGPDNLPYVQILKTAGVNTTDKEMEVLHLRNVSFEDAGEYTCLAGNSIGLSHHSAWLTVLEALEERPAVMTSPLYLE
The experiment in a line: SPR. (SPR reads the build-up and loss of mass on a sensor chip optically.)

Where no end group is shown, it is not given here.

As for `COc1cc(OC)cc(-c2cc3cnc(N)nc3nc2NC(=O)NC(C)(C)C)c1` [PD166866], the “growth of NSCLC” value in data set [1] is recorded as “suppress the growth of NSCLC”.

Consider `CCN(CC)CCCCNc1ncc2cc(-c3cc(OC)cc(OC)c3)c(NC(=O)NC(C)(C)C)nc2n1` [PD173074], for which, in data set [1], the “growth of NSCLC” value is on record as “suppress the growth of NSCLC”. Further, the “toxicity / clinical progress” value in data set [2] is listed as “failed to enter phase II clinical trials due to their high toxicities”.

In the case of `Cc1c[nH]c(/C=C2\C(=O)Nc3ccccc32)c1CCC(=O)O` [SU5402], the “growth of NSCLC” value in data set [1] was “suppress the growth of NSCLC”. Besides, the “toxicity / clinical progress” value in data set [2] is “failed to enter phase II clinical trials due to their high toxicities”.

For the molecule “FGF2: Specific ligand of FGFR1 (PeproTech)”, the angiogenesis entry in data set [3] is listed as “significantly induce angiogenesis”. In data set [4], the tube formation entry is recorded as “significantly induce tube formation”. For the same molecule, the “activation of FGFR1-ERK1/2 MAPK signaling pathway” value in data set [5] is reported as “evident”. In addition, in data set [6], the “elution efficiency for the phage clones” value is listed as “high elution efficiency”.

FHDAWPNLSKSS [R1-P2]: the toxicity observed entry in data set [7] (n = 5) is on record as “no remarkable toxicity observed”. Also, in data set [7] (n = 5, body weight recorded weekly), the “abnormal gross phenotypes including weight loss” value is recorded as “no signs of abnormal gross phenotypes including weight loss”.

FHDAWPNLSKSS [peptide R1-P2]: the Kd in data set [8] is roughly 154 nM.
